# Shown is part of a subset that was picked to be rich in hits.
# H69AR inhibit: growth inhibitors of human H69AR lung tumor cells. H69AR lung tumor viability, ATP luminescence, 72 h; stronger effect = lower value. AID 598. viability, % at 10 µM. 6% of 85,000 active;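 active = viability at or below 40%; inactive = viability above 40%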;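 note: multidrug resistant small cell line overexpressing MRP-1 efflux transporter; 100% = mean luminescence of untreated control wells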
# PTEN del growth: suppresses growth of cells with PTEN deletion; HCT116 PTEN-null viability, CellTiter-Glo, 60 h; stronger effect = lower value; viability, % at 10 µM; 1.2% of 140,000 active; AID 827;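 active = viability at or below a set limit, 4 SD under the median of all tested compounds, cut at about 3.7% in these data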;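 note: PTEN knockout HCT116 line with beta catenin targeted HCT116 as companion control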
# Lung fibro prol: blocks proliferation of human lung fibroblasts; LL 47 human lung fibroblast viability, ATP luminescence; stronger effect = lower value; viability, % at 10 µM; 1.1% of 85,000 active; AID 719;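 active = viability at or below 50% in the single dose screen; inactive = viability above 50%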;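 note: compound exposure lasted 72 h before the ATP readout; 100% = median luminescence of untreated cell-only wells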
#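 Times – overnight cell rest, 72 h compound treatment at 37 °C · Test system – human lung fibroblast line LL 47, low passage · Amount – 1,150 cells in each well · Controls – cell-only wells, no compound · Doses – 0.1% DMSO in all compound wells · Measured by – CellTiter-Glo luminescence · Buffer or medium – IMEM plus 15% FBS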
# HCT116 bCat-KO: beta-catenin-lacking colon tumor cell growth suppression. HCT116 beta-catenin knockout viability, CellTiter-Glo, 60 h; stronger effect = lower value. viability, % at 10 µM. 1.5% of 140,000 active;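 active = viability at or under a set limit, the compound median less 4 SD, cut at about 6% in these data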;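 note: 0% = Hyamine 1622 control at 20 µM and 100% = untreated cell control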
# HUVEC prolif 384: human endothelial cell proliferation inhibition; HUVEC proliferation, CellTiter-Glo luminescence, 72 h; stronger effect = lower value; 1.1% of 86,000 active; AID 648; viability, % at 10 µM (by protocol);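 active = viability at or below 30%; inactive = viability above 30%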;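 note: 100% = median luminescence of DMSO-only cell control wells on each plate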
# Phagocyt inh: inhibitors of macrophage phagocytosis. J774A.1 macrophage IgG-bead phagocytosis, imaging. inhibition, % at 5 µM. 0.07% of 110,000 active;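 active = inhibition above the mean of the plate negative controls plus 5 SD, cut at about 13% in these data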;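 note: phagocytic index as fraction of beads internalized from green versus red external bead signal; plate controls were DMSO negative control for no effect and cytochalasin-D positive control for full effect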
# * hit, by the source's call; . = no result shown; [ ] = dose if it differs, or a comment.
SMILES,H69AR inhibit,PTEN del growth,Lung fibro prol,HCT116 bCat-KO,HUVEC prolif 384,Phagocyt inh
COc1ccc(Nc2oc(-c3ccc(Cl)cc3)nc2C#N)cc1,25*,16,39*,10,43,.
COc1ccc(C(=O)NC2CC(C)(C)Cc3occc32)cc1 (centres undefined),.,86,.,95,.,1
CCOc1ccc(NC(=NCc2ccc3c(c2)OCO3)SC2CC(=O)N(c3ccc(C(=O)O)cc3)C2=O)cc1 (centres undefined),.,85,.,89,.,1
COc1ccccc1N1CCN(Cc2ccc(OC)c(OC)c2OC)CC1,103,71,88,66,86,0
Cc1cc(SCC(=O)N/N=C/c2ccc(O)cc2O)c(C)cc1Br,26*,9,37*,9,35,-1
O=C(CN1CCN(c2ccc(O)cc2)CC1)NC(=O)NCc1ccco1,.,63,.,68,.,-4
CCOC(=O)/C(C#N)=C\C1=C(N2CCCC2)CC(C)(C)OC1,53,104,101,88,94,.
C(=N\Nc1nc(-c2ccccc2)cs1)/c1cccnc1,.,81,.,75,.,-1
Cc1cc(Nc2ccc(N3CCC(C)CC3)cc2)n2ncnc2n1,67,100,88,93,99,1
Cc1ccc(C(=O)CN2/C(=C(\O)c3ccccc3)C(=O)c3ccccc3S2(=O)=O)c(C)c1,24*,35,91,40,78,0
CCNc1nc(NCC)n2c(SCC(=O)NC34CC5CC(CC(C5)C3)C4)nnc2n1,.,95,.,95,.,-9
CCCC(=O)NCc1ccc2c(c1)cc(C)n2C,104,104,105,94,101,.
CCOC(=O)c1c(C)[nH]c(C(=O)OCC(=O)Nc2cc(C)c(Cl)cc2OC)c1C,.,1.5*,.,1.6*,.,-1
Cc1cc(NCCN2CCOCC2)n2nc(C)c(-c3ccccc3)c2n1,27*,89,90,87,89,-1
CC(C)(C)n1nnnc1C(c1cccs1)N1CCN(c2ccccc2)CC1 (centres undefined),81,76,97,80,112,-1
COC(=O)c1sc(NC(=O)CSc2nc3cccnc3n2C2CCCCC2)nc1C,20*,91,89,84,56,0
CCOC(=O)CSC1=C(C#N)C(c2ccc(C)o2)CC(=O)N1 (centres undefined),94,16,49*,12,33,.
CC(C)C(=O)NC(c1ccccc1)c1cc([N+](=O)[O-])c2cccnc2c1O (centres undefined),.,7,.,4.1*,.,-8
O=C1c2cccc3c([N+](=O)[O-])ccc(c23)C(=O)N1c1ccccn1,.,1.4*,.,1.6*,.,0
CC(C)OCCCNC(=O)c1cccc(NC(=O)c2ccccc2)c1,.,97,.,97,.,5
CCOC(=O)c1[nH]c(C)c(C(=O)N2CCc3ccccc32)c1C,26*,12,49*,13,45,.
Cc1ccc(C=Nc2ccccc2C(N)=O)o1,.,93,.,96,.,2
CCOC(=O)C1=C(O)/C(=C/c2ccc(C)o2)SC1=NC(=O)c1ccccc1C,17*,.,58,.,64,.
COC(=O)c1ccc(OCC(O)CN(CC(C)C)CC(C)C)cc1 (centres undefined),112,73,90,76,110,0
CN(C)c1ccc(C(=O)OCC(=O)NCC2CCCO2)cc1 (centres undefined),.,110,.,95,.,0
SMILES,H69AR inhibit,PTEN del growth,Lung fibro prol,HCT116 bCat-KO,HUVEC prolif 384,Phagocyt inh
Cc1ccc(CNC(=O)CSc2n[nH]c(N)n2)cc1,91,99,105,93,102,.
O=C(CN1CCN(c2ccccc2F)CC1)Nc1ccccc1F,95,96,95,93,97,5
CCc1ccc(NC(=O)CSc2nnc(Cn3c(=O)sc4ccccc43)n2C)cc1,77,89,103,92,77,.
CCOC(=O)c1cc2oc(C(c3nnnn3C3CCCCC3)N3CCOCC3)cc2[nH]1 (centres undefined),9.8*,34,94,38,75,.
Cc1cc(C)cc(CC(Cc2nc3ccccc3[nH]2)c2nc3ccccc3[nH]2)c1 (centres undefined),.,34,.,49,.,-1
Cc1ccc(Cl)cc1NC(=O)c1ccccc1OCC(=O)Nc1ccc(Cl)cc1,.,2.9*,.,27,.,-8
CCCCCCn1c(=O)[nH]c2nc3cc(N)ccc3nc2c1=O,.,67,.,64,.,-9
C=CCNc1nnc(SC2CC(=O)N(c3ccc(OCCC)cc3)C2=O)s1 (centres undefined),1.9*,94,90,86,98,0
C=C(C)COc1ccc(-c2n[nH]c(C)c2-c2ccc(OC)cc2)c(O)c1,14*,1.4*,33*,1.3*,11*,.
Cc1cc(C)nc(-n2nc(C)cc2NC(=O)CN2CCCC(C)C2)n1 (centres undefined),63,96,89,87,106,-1
CC(=O)Nc1ccc2nc(-c3ccncc3)[nH]c2c1,96,91,99,88,105,-2
O=C(NCc1cccnc1)/C(=C\c1ccc(-c2ccc(Cl)c(Cl)c2)o1)S(=O)(=O)c1ccccc1,.,1.5*,.,1.8*,.,6
COc1nc(N/N=C/c2ccc(C)cc2)nc(N2CCCCC2)n1,.,95,.,96,.,-12
O=C(NC1CCCCC1)C(c1cccnc1)N(C(=O)CCl)c1cccc(Cl)c1 (centres undefined),.,3.1*,.,3.9*,.,21
COc1ccc(CN(CCO)CCO)cc1[N+](=O)[O-],.,100,.,105,.,.
N#C/C(=C\c1ccc(OCC(N)=O)cc1)c1ccccc1,.,92,.,93,.,1
COc1ccccc1-c1nnc(NC(=O)c2ccccc2F)o1,1.9*,84,88,69,96,0
COc1ccccc1NC(=O)CN1C(=O)CCS(=O)(=O)c2ccccc21,102,103,104,99,107,.
COc1cc(-c2nnc(-c3ccc(N4CCOCC4)cc3)o2)cc(OC)c1OC,17*,76,95,74,84,.
Cc1ccc(C2/C(=C(\O)c3ccc4c(c3)OCCO4)C(=O)C(=O)N2CCCN(C)C)o1 (centres undefined),87,98,106,95,96,0
COC(=O)C1=C(CN2CCc3ccccc32)NC(=O)NC1c1cc(C)ccc1C (centres undefined),34*,41,89,58,85,-4
CSc1cc(-c2ccccc2)n(Cc2c(Cl)cccc2Cl)c(=O)c1C#N,12*,30,33*,26,29,1
Cc1ccc(C[n+]2cccc(-c3ccccc3)c2)c(C)c1,.,46,.,37,.,-2
O=C(CN1CCN(c2ncccn2)CC1)N1CCN(C(c2ccccc2)c2ccccc2)CC1,86,.,90,.,104,.
Cc1ccc2c(c1)nnn2C1CCN(S(C)(=O)=O)CC1,100,95,100,99,98,-1
CC(/C=C1\N=C(SCc2ccccc2)SC1=O)=C\c1ccccc1,.,93,.,92,.,-4
